Results on 2 molecules are retold here after paper PMC8650835 (International Journal of Nanomedicine, 2021).

Molecules are shown by their SMILES. ≈ marks a conversion by molar mass, not a printed value.

The conditions of data set [1]: free CPT; cited from earlier work.
Data set [2] can be described thus: Aqueous solubility in PBS. The data set is classed as physicochemical. To be noted: pH = 7.4.
For data set [3] the following is noted: in PBS; cited from earlier work.
The nature of data set [4]: In vivo safety: body weight, H&E histology, blood biochemistry. Set-up: species or system BALB/c nude mice. The following applies: 10 mg·kg^−1 i.v. The method in brief:
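MCF-7 xenografts in BALB/c nude mice: 1×10^6 cells s.c. (alar region), randomised at 100–200 mm3 (n = 6/group). Untreated normal group also included. Body weight recorded every 2 days for 16 days. Day 16: serum ALT, AST, BUN, CRE measured; organs formalin-fixed, paraffin-embedded and H&E-stained.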

Usually aqueous solubility stands for the concentration that dissolves in the medium under given conditions. High values mean much dissolved substance, low ones little dissolved substance. For `CC[C@@]1(O)C(=O)OCc2c1cc1n(c2=O)Cc2cc3ccccc3nc2-1` [CPT, camptothecin], the “blood circulation half-life (t1/2)” value in data set [1] was 9.9 ± 8.04 min. The molecule further had an aqueous solubility in data set [2] of 3 µg/mL (≈ 8.61 µM). Moreover, in data set [3], the “CPT lactone form remained at equilibrium” value is 17% and the “half-life of lactone ring hydrolysis” value is 24 min.
Consider `CCc1c2c(nc3ccc(OC(=O)N4CCC(N5CCCCC5)CC4)cc13)-c1cc3c(c(=O)n1C2)COC(=O)[C@]3(O)CC` [IR, irinotecan], for which the “body weights compared to PBS” value in data set [4] (MCF-7 tumor-bearing nude mice, p < 0.05) is listed as “reduced observably”. For the same molecule, in data set [4] (day 16, p < 0.001, n = 6), the “creatinine (CRE) level compared with the normal group” value is “increased obviously”. In addition, in data set [4] (day 16, p < 0.05, n = 6), the “blood urea nitrogen (BUN) level compared with the normal group” value is given as “increased obviously”. Moreover, in data set [4] (characteristic of acute kidney injury), the “H&E staining of kidney” value was “obvious interstitial inflammatory cell infiltration”.
